In series [1] the test system is BXPC-3. Kind of series: Antiproliferative activity against human BXPC-3 cells assessed as inhibition of cell viability incubated for 48 hrs by MTT assay. The series is classed as functional, cell-based. Particulars: BXPC-3, 48 h. In short, it runs like this:
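Cells in log phase were seeded at 8,000-10,000/well and allowed to adhere overnight at 37 °C, 5% CO2. Compound from DMSO stock, diluted in medium, was applied for 48 h; controls got drug-free medium, blanks held medium only. MTT (5 mg/mL stock) 4 h, formazan dissolved in DMSO, A490 read. Viability was blank-corrected against untreated cells; IC50 came from a fitted curve; three separate experiments.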
In general terms: Formazan colour is commonly taken as a measure of viable cells.

The subject of series [2] is BXPC-3. Kind of series: Inhibition of Hh signaling pathway in human BXPC-3 cells assessed as reduction in Ptch1 mRNA level incubated for 48 hrs by qRT-PCR analysis. The format is cell-based. In short, it runs like this:
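Total RNA was extracted by column kit after 48 h treatment and checked spectrophotometrically. Gli1 and Ptch1 transcripts were quantified by real-time RT-qPCR with GAPDH as internal control. Results are fold change relative to the untreated group; three separate experiments.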

Series [3] relates to PANC-1. Kind of series: Induction of apoptosis in human PANC-1 cells assessed as early apoptotic cells at 2.5 uM incubated for 48 hrs by Annexin V-FITC/PI staining based flow cytometry (reference value: 1.88 %). The format is functional.
The test system of series [4] is PANC-1. Kind of series: Induction of apoptosis in human PANC-1 cells assessed as viable cells at 5 uM incubated for 48 hrs by Annexin V-FITC/PI staining based flow cytometry (reference value: 93.2 %). Particulars: read-out: Activity. The series is classed as functional. In general terms: A flow cytometer gives signals particle by particle.
For series [5], the system named is BXPC-3. Kind of series: Induction of apoptosis in human BXPC-3 cells assessed as necrotic cells at 2.5 uM incubated for 48 hrs by Annexin V-FITC/PI staining based flow cytometry (reference value: 0.71 %). The format is functional.
In series [6] the test system is PANC-1. Kind of series: Induction of cell cycle arrest in human PANC-1 cells assessed as accumulation at G2 phase at 5 uM incubated for 48 hrs by PI/RNase staining based flow cytometry (reference value: 5.83 %). The series is classed as functional.
The test system of series [7] is PANC-1. Kind of series: Induction of cell cycle arrest in human PANC-1 cells assessed as accumulation at S phase at 10 uM incubated for 48 hrs by PI/RNase staining based flow cytometry (reference value: 7.58 %). The series is classed as functional.
The test system of series [8] is BxPC-3. Kind of series: Antitumor activity aginst human BxPC-3 cells xenografted in BALB/c nude mouse assessed as decrease in tumor weight at 15 mg/kg, ip qd for 21 days. The conditions noted are these: time 21.0 day. Background: In xenograft studies the graft and the host belong to different species.
Series [9] in a line: Toxicity in BALB/c nude mouse xenografted with human BxPC-3 cells assessed as cellular edema in lung at 5 to 15 mg/kg, ip qd for 21 days by H and E staining based analysis. Particulars: in vivo, 504 h.
Series [10] is described as follows: Toxicity in BALB/c nude mouse xenografted with human BxPC-3 cells assessed as inflammatory infiltration in spleen at 5 to 15 mg/kg, ip qd for 21 days by H and E staining based analysis. The conditions noted are these: in vivo, 504 h.

As a reminder, the IC50 is the concentration at which inhibition is half-maximal.

Calls of active or inactive are those of the source. No cut-off for these calls is given here.

For the compound `CN(C)Cc1ccc(NC(=O)c2ccc(Nc3nccc(-c4cccnc4)n3)cc2)cc1`, the IC50 in series [1] turned out to be 3.57 µM. In addition, in [2], the inhibition result was “Dose-dependent-effect”. Besides, the Activity in series [3] is recorded as 1.97%; in series [5], 1.37%; in series [6], 8.15%; in series [7], 10.5%; in series [9] it was “Non-toxic”; in series [10], “Non-toxic”. Further, the viability at 5 µM in series [4] turned out to be 87.3%. In addition, the outcome in [8] was Active.

For the origin of these results see ChEMBL document CHEMBL6092204, “Synthesis of pyridyl pyrimidine hedgehog signaling pathway inhibitors and their antitumor activity in human pancreatic cancer” (Eur J Med Chem, 2024).
